Assay results from ChEMBL document CHEMBL3286247, “Expansion of Antibacterial Spectrum of Muraymycins toward Pseudomonas aeruginosa” (ACS Med Chem Lett, 2014).
≈ marks a conversion by molar mass, not a printed value.

Experiments:
Pseudomonas aeruginosa [1] = assay: Antibacterial activity against clinical isolate Pseudomonas aeruginosa SR27156 assessed as growth inhibition after 20 hrs by microdilution method; assay type: functional; conditions: SR27156, 20 h
How it was run: (§1)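 Broth microdilution per CLSI in cation-adjusted Mueller-Hinton broth, using serial 2-fold compound dilutions. Each strain was inoculated at 5 × 10⁴ CFU per well in 0.1 mL. Plates were incubated at 35 °C for 20 h, and the MIC was then scored.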

Pseudomonas aeruginosa [2] = assay: Antibacterial activity against Pseudomonas aeruginosa PAO1 assessed as growth inhibition after 20 hrs by microdilution method; assay type: functional; conditions: PAO1, 20 h; how it was run: as §1
[3] = Inhibition of Staphylococcus aureus MraY by fluorescence assay
How it was run: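 Purified S. aureus MraY was given UDP-MurNAc-dansylpentapeptide as substrate. Formation of dansylated lipid I was followed by fluorescence enhancement (excitation 355 nm, emission 535 nm).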

Pseudomonas aeruginosa [4] = assay: Antibacterial activity against Pseudomonas aeruginosa ATCC 27853 assessed as growth inhibition after 20 hrs by microdilution method; assay type: functional; conditions: ATCC 27853, 20 h; how it was run: as §1
Pseudomonas aeruginosa [5] = assay: Antibacterial activity against Pseudomonas aeruginosa YY165 deltamexB mutant assessed as growth inhibition after 20 hrs by microdilution method; assay type: functional; conditions: YY165, 20 h
How it was run: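 Broth microdilution per CLSI in cation-adjusted Mueller–Hinton broth; serial 2-fold compound dilutions inoculated with 5 × 10⁴ CFU per well (0.1 mL), incubated 35 °C for 20 h, then MIC scored. Strain YY165 is a MexB deletion mutant lacking the inner-membrane transporter of the MexAB-OprM efflux system.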

Pseudomonas aeruginosa [6] = assay: Antibacterial activity against Pseudomonas aeruginosa ATCC 25619 assessed as growth inhibition after 20 hrs by microdilution method; assay type: functional; conditions: ATCC 25619, 20 h; how it was run: as §1

SMILES | MIC (Pseudomonas aeruginosa [1]) | MIC (Pseudomonas aeruginosa [2]) | IC50 [3] | MIC (Pseudomonas aeruginosa [4]) | MIC (Pseudomonas aeruginosa [5]) | MIC (Pseudomonas aeruginosa [6])
CCCCCCCCCCCCCCC[C@H](NC(=O)[C@@H](NC(=O)N[C@H](C(=O)O)C(C)C)[C@@H]1CCNC(=N)N1)C(=O)NCCCN[C@H](C(=O)O)[C@H](O[C@@H]1O[C@H](CN)[C@@H](O)[C@H]1O)[C@H]1O[C@@H](n2ccc(=O)[nH]c2=O)[C@H](O)[C@@H]1O | > 64 µg/mL | > 64 µg/mL | 1.1 nM | > 64 µg/mL | > 64 µg/mL | > 64 µg/mL
CCCCCCCCCCCCCCC[C@H](NC(=O)[C@@H](NC(=O)N[C@H](C(=O)O)C(C)C)[C@H]1CCNC(=N)N1)C(=O)NCCCN[C@H](C(=O)O)[C@H](O[C@@H]1O[C@H](CN)[C@@H](O)[C@H]1O)[C@H]1O[C@@H](n2ccc(=O)[nH]c2=O)[C@H](O)[C@@H]1O | > 64 µg/mL | > 64 µg/mL | 0.8 nM | > 64 µg/mL | > 64 µg/mL | > 64 µg/mL
CCCCCCCCCCCCCCC[C@H](NC(=O)[C@H](CCCNC(=N)N)NC(=O)N[C@H](C(=O)O)C(C)C)C(=O)NCCCN[C@H](C(=O)O)[C@H](O[C@@H]1O[C@H](CN)[C@@H](O)[C@H]1O)[C@H]1O[C@@H](n2ccc(=O)[nH]c2=O)[C@H](O)[C@@H]1O | > 64 µg/mL | > 64 µg/mL | 0.7 nM | > 64 µg/mL | > 64 µg/mL | > 64 µg/mL
CCCCCCCCCCCCCCC[C@H](NC(=O)[C@H](CCCN)NC(=O)N[C@H](C(=O)O)C(C)C)C(=O)NCCCN[C@H](C(=O)O)[C@H](O[C@@H]1O[C@H](CN)[C@@H](O)[C@H]1O)[C@H]1O[C@@H](n2ccc(=O)[nH]c2=O)[C@H](O)[C@@H]1O | > 64 µg/mL | > 64 µg/mL | 0.8 nM | > 64 µg/mL | > 64 µg/mL | > 64 µg/mL
CCCCCCCCCCCCCCC[C@H](NC(=O)[C@@H](NC(=O)OCc1ccccc1)[C@@H]1CCNC(=N)N1)C(=O)NCCCN[C@H](C(=O)O)[C@H](O[C@@H]1O[C@H](CN)[C@@H](O)[C@H]1O)[C@H]1O[C@@H](n2ccc(=O)[nH]c2=O)[C@H](O)[C@@H]1O | > 64 µg/mL | > 64 µg/mL | 4.2 nM | > 64 µg/mL | > 64 µg/mL | > 64 µg/mL
CCCCCCCCCCCCCCC[C@H](NC(=O)[C@@H](N)[C@@H]1CCNC(=N)N1)C(=O)NCCCN[C@H](C(=O)O)[C@H](O[C@@H]1O[C@H](CN)[C@@H](O)[C@H]1O)[C@H]1O[C@@H](n2ccc(=O)[nH]c2=O)[C@H](O)[C@@H]1O | 64 µg/mL (≈ 69 µM) | > 64 µg/mL | 2.4 nM | > 64 µg/mL | 32 µg/mL (≈ 34.5 µM) | > 64 µg/mL
CCCCCCCCCCCCCCC[C@H](NC(=O)[C@@H](N)CCCN)C(=O)NCCCN[C@H](C(=O)O)[C@H](O[C@@H]1O[C@H](CN)[C@@H](O)[C@H]1O)[C@H]1O[C@@H](n2ccc(=O)[nH]c2=O)[C@H](O)[C@@H]1O | 32 µg/mL (≈ 36.1 µM) | 64 µg/mL (≈ 72.1 µM) | 3.8 nM | 64 µg/mL (≈ 72.1 µM) | 32 µg/mL (≈ 36.1 µM) | 32 µg/mL (≈ 36.1 µM)
CCCCCCCCCCCCCCC[C@H](NC(=O)[C@@H](N)CCCNC(=N)N)C(=O)NCCCN[C@H](C(=O)O)[C@H](O[C@@H]1O[C@H](CN)[C@@H](O)[C@H]1O)[C@H]1O[C@@H](n2ccc(=O)[nH]c2=O)[C@H](O)[C@@H]1O | 16 µg/mL (≈ 17.2 µM) | 16 µg/mL (≈ 17.2 µM) | 2.2 nM | 32 µg/mL (≈ 34.4 µM) | 8 µg/mL (≈ 8.61 µM) | 8 µg/mL (≈ 8.61 µM)
CCCCCCCCCCCCCCC[C@H](NC(=O)[C@@H](N)CCCSC)C(=O)NCCCN[C@H](C(=O)O)[C@H](O[C@@H]1O[C@H](CN)[C@@H](O)[C@H]1O)[C@H]1O[C@@H](n2ccc(=O)[nH]c2=O)[C@H](O)[C@@H]1O | 64 µg/mL (≈ 69.7 µM) | > 64 µg/mL | 8.5 nM | 64 µg/mL (≈ 69.7 µM) | 16 µg/mL (≈ 17.4 µM) | 16 µg/mL (≈ 17.4 µM)
CCCCCCCCCCCCCCC[C@H](N)C(=O)NCCCN[C@H](C(=O)O)[C@H](O[C@@H]1O[C@H](CN)[C@@H](O)[C@H]1O)[C@H]1O[C@@H](n2ccc(=O)[nH]c2=O)[C@H](O)[C@@H]1O | > 64 µg/mL | > 64 µg/mL | 2.6 nM | > 64 µg/mL | 32 µg/mL (≈ 41.4 µM) | 32 µg/mL (≈ 41.4 µM)
CCCCCCCCCCCCCCC[C@H](NC(C)=O)C(=O)NCCCN[C@H](C(=O)O)[C@H](O[C@@H]1O[C@H](CN)[C@@H](O)[C@H]1O)[C@H]1O[C@@H](n2ccc(=O)[nH]c2=O)[C@H](O)[C@@H]1O | 64 µg/mL (≈ 78.5 µM) | 64 µg/mL (≈ 78.5 µM) | 2.7 nM | > 64 µg/mL | 32 µg/mL (≈ 39.3 µM) | 32 µg/mL (≈ 39.3 µM)
CCCCCCCCCCCCCCC[C@H](NC(=O)c1ccccc1)C(=O)NCCCN[C@H](C(=O)O)[C@H](O[C@@H]1O[C@H](CN)[C@@H](O)[C@H]1O)[C@H]1O[C@@H](n2ccc(=O)[nH]c2=O)[C@H](O)[C@@H]1O | > 64 µg/mL | > 64 µg/mL | 29.6 nM | > 64 µg/mL | > 64 µg/mL | > 64 µg/mL
